From ChEMBL document CHEMBL1914406, “Inhibitory effect of novel 5-O-acyl juglones on mammalian DNA polymerase activity, cancer cell growth and inflammatory response” (Bioorg Med Chem, 2011) come the findings set out here.

One test deals with DNA polymerase lambda (Homo sapiens, UniProt Q9UGP5). Briefly: Inhibition of His-tagged human DNA polymerase lambda using poly(dA)/oligo(dT)18 (A/T = 2/1) and dTTP as the DNA template-primer and nucleotide substrate after 60 mins. The method, boiled down:
(§1)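 Compound in DMSO, sonicated 30 s. Premixed 0 °C, 10 min with enzyme (0.05 units) in 50 mM Tris-HCl pH 7.5, 1 mM DTT, 50% glycerol, 0.1 mM EDTA, then added to standard reaction mixture. Template-primers: poly(dA)/oligo(dT)18 (2/1) for pols, oligo(dT)18 for TdT, poly(rA)/oligo(dT)18 for HIV-1 RT, with [3H]dTTP. 60 min at 37 °C (Taq 74 °C). Activity relative to no-inhibitor control; mean ± SE of three experiments.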

The subject of another test is RAW264.7. Briefly: Antiinflammatory activity in mouse RAW264.7 cells assessed as inhibition of LPS-induced TNFalpha secretion at 5 uM treated 30 mins before LPS challenge measured after 24 hrs by ELISA. In kind it is functional, cell-based. The essentials: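 RAW264.7 cells in MEM with 4.5 g/L glucose, 10% FCS, 5 mM L-glutamine, at 37 °C in 5% CO2. Seeded at 5 × 10⁴ cells/well and grown 24 h. Compound (final 1 and 5 µM) given 30 min before 100 ng/mL LPS. After 24 h, TNF-α in the medium measured by ELISA, relative to the no-compound value (100%). Mean ± SE, n = 4.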

Test [1] is described as follows: Inhibition of calf primase of DNA polymerase alpha. On the set-up: species or system Bos taurus. The essentials:
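Calf primase of pol α and mouse IMP dehydrogenase type II measured by standard assays per manufacturer's specifications. Activity relative to no-compound control (100%).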

For test [2], the system named is HCT-116. Briefly: Cytotoxicity against human HCT116 cells by WST-1 assay relative to etoposide. Type of test: functional, cell-based. For orientation: Tetrazolium dyes change colour on reduction, which living cells bring about.
Test [3] deals with HCT-116. Put plainly: Cytotoxicity against human HCT116 cells by WST-1 assay. Type of test: functional, cell-based. The essentials:
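HCT116 colon carcinoma cells (ATCC) grown in McCoy's 5A with 10% FBS, penicillin and streptomycin, 37 °C, 5% CO2. Plated at 1 × 10⁴ cells/well together with compound, which was diluted from a 10 mM DMSO stock into medium (final 0.5% DMSO). Incubated 24 h. Viability read by WST-1, expressed relative to untreated cells.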

Test [4] relates to HCT-116. Briefly: Cytotoxicity against human HCT116 cells by WST-1 assay relative to aphidicolin. Type of test: functional, cell-based.
The test system of test [5] is HCT-116. Briefly: Cytotoxicity against human HCT116 cells by WST-1 assay relative to camptothecin. In kind it is functional, cell-based.
A short description of test [6]: Inhibition of human DNA polymerase delta using poly(dA)/oligo(dT)18 (A/T = 2/1) and dTTP as the DNA template-primer and nucleotide substrate after 60 mins. The method, boiled down: as §1

Active and inactive are the calls of the source. The rule behind the calls is not given here.

Sequence of DNA polymerase lambda (Q9UGP5 whole entry): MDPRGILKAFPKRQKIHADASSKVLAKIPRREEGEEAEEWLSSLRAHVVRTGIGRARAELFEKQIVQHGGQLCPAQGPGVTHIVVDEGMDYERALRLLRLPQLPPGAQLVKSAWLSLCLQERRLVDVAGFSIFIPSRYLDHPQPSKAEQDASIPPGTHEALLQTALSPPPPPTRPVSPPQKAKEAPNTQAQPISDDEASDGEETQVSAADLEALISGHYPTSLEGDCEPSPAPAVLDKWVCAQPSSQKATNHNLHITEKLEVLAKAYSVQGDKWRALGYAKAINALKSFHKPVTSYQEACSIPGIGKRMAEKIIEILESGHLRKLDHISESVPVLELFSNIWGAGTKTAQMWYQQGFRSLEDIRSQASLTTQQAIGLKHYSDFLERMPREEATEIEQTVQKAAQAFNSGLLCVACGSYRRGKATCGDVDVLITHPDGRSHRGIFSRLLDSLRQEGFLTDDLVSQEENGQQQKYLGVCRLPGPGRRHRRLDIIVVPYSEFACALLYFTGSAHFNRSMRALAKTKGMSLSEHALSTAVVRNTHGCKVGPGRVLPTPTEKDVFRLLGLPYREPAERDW

As to `CCCCCCCCCCCC(=O)Oc1cccc2c1C(=O)C=CC2=O`, the IC50 (commonly the concentration needed to halve the response being measured) on DNA polymerase lambda was 7 µM; in test [1], over 100 µM. In addition, in the test on RAW264.7, the outcome was Active.
Turning to `CCCCCCCC/C=C\CCCCCCCC(=O)Oc1cccc2c1C(=O)C=CC2=O`, the outcome in the test with HCT-116 [2], in the test with HCT-116 [3], with HCT-116 [4] and in the test on HCT-116 [5] was Active. The IC50 on DNA polymerase lambda is 10.2 µM; in test [1] it was over 100 µM; in test [6], 740 nM.
